Experimental data as given in ChEMBL document CHEMBL4152256, “Structure-activity relationship of new antimalarial 1-aryl-3-susbtituted propanol derivatives: Synthesis, preliminary toxicity profiling, parasite life cycle stage studies, target exploration, and targeted delivery” (Eur J Med Chem, 2018).

Columns and labels:
[1] = Genotoxicity in Salmonella typhimurium TA1535 harboring pSK1002 assessed as survival at 0.125 mg/ml in absence of Sprague-Dawley rat liver S9 fraction after by SOS/umu assay relative to control; format: toxicity, organism-based; conditions: salmonella enterica subsp. enterica serovar typhimurium, read-out: Survival
[2] = Genotoxicity in Salmonella typhimurium TA1535 harboring pSK1002 assessed as umu gene induction at 0.016 mg/ml in presence of Sprague-Dawley rat liver S9 fraction after by SOS/umu assay relative to control; format: toxicity, organism-based; conditions: salmonella enterica subsp. enterica serovar typhimurium, read-out: FC
[3] = Genotoxicity in Salmonella typhimurium TA1535 harboring pSK1002 assessed as survival at 0.063 mg/ml in presence of Sprague-Dawley rat liver S9 fraction after by SOS/umu assay relative to control; format: toxicity, organism-based; conditions: salmonella enterica subsp. enterica serovar typhimurium, read-out: Survival
[4] = Genotoxicity in Salmonella typhimurium TA1535 harboring pSK1002 assessed as umu gene induction at 0.008 mg/ml in absence of Sprague-Dawley rat liver S9 fraction after by SOS/umu assay relative to control; format: toxicity, organism-based; conditions: salmonella enterica subsp. enterica serovar typhimurium, read-out: FC
[5] = tested on: Plasmodium falciparum; assay: Antiplasmodial activity against chloroquine-sensitive Plasmodium falciparum 3D7 by [3H]-hypoxanthine incorporation assay; format: functional, organism-based
Method in brief: (§1)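 Blood-stage P. falciparum 3D7 and FCR-3 were tested by a modified [3H]-hypoxanthine incorporation assay. Chloroquine was the reference in all runs.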

[6] = Genotoxicity in Salmonella typhimurium TA1535 harboring pSK1002 assessed as umu gene induction at 0.004 mg/ml in absence of Sprague-Dawley rat liver S9 fraction after by SOS/umu assay relative to control; format: toxicity, organism-based; conditions: salmonella enterica subsp. enterica serovar typhimurium, read-out: FC
[7] = Genotoxicity in Salmonella typhimurium TA1535 harboring pSK1002 assessed as survival at 0.031 mg/ml in presence of Sprague-Dawley rat liver S9 fraction after by SOS/umu assay relative to control; format: toxicity, organism-based; conditions: salmonella enterica subsp. enterica serovar typhimurium, read-out: Survival
[8] = Genotoxicity in Salmonella typhimurium TA1535 harboring pSK1002 assessed as umu gene induction at 0.016 mg/ml in absence of Sprague-Dawley rat liver S9 fraction after by SOS/umu assay relative to control; format: toxicity, organism-based; conditions: salmonella enterica subsp. enterica serovar typhimurium, read-out: FC
[9] = Genotoxicity in Salmonella typhimurium TA1535 harboring pSK1002 assessed as umu gene induction at 0.063 mg/ml in absence of Sprague-Dawley rat liver S9 fraction after by SOS/umu assay relative to control; format: toxicity, organism-based; conditions: salmonella enterica subsp. enterica serovar typhimurium, read-out: FC
[10] = Genotoxicity in Salmonella typhimurium TA1535 harboring pSK1002 assessed as umu gene induction at 0.001 mg/ml in presence of Sprague-Dawley rat liver S9 fraction after by SOS/umu assay relative to control; format: toxicity, organism-based; conditions: salmonella enterica subsp. enterica serovar typhimurium, read-out: FC
[11] = Genotoxicity in Salmonella typhimurium TA1535 harboring pSK1002 assessed as umu gene induction at 0.125 mg/ml in presence of Sprague-Dawley rat liver S9 fraction after by SOS/umu assay relative to control; format: toxicity, organism-based; conditions: salmonella enterica subsp. enterica serovar typhimurium, read-out: FC
[12] = Genotoxicity in Salmonella typhimurium TA1535 harboring pSK1002 assessed as umu gene induction at 0.002 mg/ml in absence of Sprague-Dawley rat liver S9 fraction after by SOS/umu assay relative to control; format: toxicity, organism-based; conditions: salmonella enterica subsp. enterica serovar typhimurium, read-out: FC
[13] = Genotoxicity in Salmonella typhimurium TA1535 harboring pSK1002 assessed as umu gene induction at 0.031 mg/ml in presence of Sprague-Dawley rat liver S9 fraction after by SOS/umu assay relative to control; format: toxicity, organism-based; conditions: salmonella enterica subsp. enterica serovar typhimurium, read-out: FC
[14] = Selectivity index, ratio of CC50 for human HepG2A16 cells by MTT assay to IC50 for multidrug-resistant Plasmodium falciparum FCR-3; format: toxicity; conditions: for selectivity ratio: HepG2A16 cells, read-out: Ratio CC50/IC50
Method in brief: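 HepG2-A16 human hepatoma cells were tested by MTT viability assay to give CC50. Blood-stage activity was measured against the multidrug-resistant P. falciparum FCR-3 strain by [3H]-hypoxanthine incorporation to give IC50. SI = CC50 HepG2 / FCR-3 IC50.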

[15] = Genotoxicity in Salmonella typhimurium TA1535 harboring pSK1002 assessed as survival at 0.031 mg/ml in absence of Sprague-Dawley rat liver S9 fraction after by SOS/umu assay relative to control; format: toxicity, organism-based; conditions: salmonella enterica subsp. enterica serovar typhimurium, read-out: Survival
[16] = Genotoxicity in Salmonella typhimurium TA1535 harboring pSK1002 assessed as umu gene induction at 0.031 mg/ml in absence of Sprague-Dawley rat liver S9 fraction after by SOS/umu assay relative to control; format: toxicity, organism-based; conditions: salmonella enterica subsp. enterica serovar typhimurium, read-out: FC
[17] = Genotoxicity in Salmonella typhimurium TA1535 harboring pSK1002 assessed as survival at 0.001 mg/ml in presence of Sprague-Dawley rat liver S9 fraction after by SOS/umu assay relative to control; format: toxicity, organism-based; conditions: salmonella enterica subsp. enterica serovar typhimurium, read-out: Survival
[18] = Cytotoxicity against human HepG2A16 cells by MTT assay; format: cell-based
Method in brief: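 MTT viability assay on HepG2-A16 cells, giving CC50 values.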

[19] = Genotoxicity in Salmonella typhimurium TA1535 harboring pSK1002 assessed as survival at 0.016 mg/ml in presence of Sprague-Dawley rat liver S9 fraction after by SOS/umu assay relative to control; format: toxicity, organism-based; conditions: salmonella enterica subsp. enterica serovar typhimurium, read-out: Survival
[20] = Genotoxicity in Salmonella typhimurium TA1535 harboring pSK1002 assessed as survival at 0.002 mg/ml in absence of Sprague-Dawley rat liver S9 fraction after by SOS/umu assay relative to control; format: toxicity, organism-based; conditions: salmonella enterica subsp. enterica serovar typhimurium, read-out: Survival
[21] = Genotoxicity in Salmonella typhimurium TA1535 harboring pSK1002 assessed as umu gene induction at 0.125 mg/ml in absence of Sprague-Dawley rat liver S9 fraction after by SOS/umu assay relative to control; format: toxicity, organism-based; conditions: salmonella enterica subsp. enterica serovar typhimurium, read-out: FC
[22] = Genotoxicity in Salmonella typhimurium TA1535 harboring pSK1002 assessed as survival at 0.008 mg/ml in presence of Sprague-Dawley rat liver S9 fraction after by SOS/umu assay relative to control; format: toxicity, organism-based; conditions: salmonella enterica subsp. enterica serovar typhimurium, read-out: Survival
[23] = Genotoxicity in Salmonella typhimurium TA1535 harboring pSK1002 assessed as survival at 0.001 mg/ml in absence of Sprague-Dawley rat liver S9 fraction after by SOS/umu assay relative to control; format: toxicity, organism-based; conditions: salmonella enterica subsp. enterica serovar typhimurium, read-out: Survival
[24] = Genotoxicity in Salmonella typhimurium TA1535 harboring pSK1002 assessed as umu gene induction at 0.004 mg/ml in presence of Sprague-Dawley rat liver S9 fraction after by SOS/umu assay relative to control; format: toxicity, organism-based; conditions: salmonella enterica subsp. enterica serovar typhimurium, read-out: FC
[25] = Genotoxicity in Salmonella typhimurium TA1535 harboring pSK1002 assessed as survival at 0.008 mg/ml in absence of Sprague-Dawley rat liver S9 fraction after by SOS/umu assay relative to control; format: toxicity, organism-based; conditions: salmonella enterica subsp. enterica serovar typhimurium, read-out: Survival
[26] = Genotoxicity in Salmonella typhimurium TA1535 harboring pSK1002 assessed as umu gene induction at 0.008 mg/ml in presence of Sprague-Dawley rat liver S9 fraction after by SOS/umu assay relative to control; format: toxicity, organism-based; conditions: salmonella enterica subsp. enterica serovar typhimurium, read-out: FC
[27] = tested on: Plasmodium falciparum; assay: Antiplasmodial activity against multidrug-resistant Plasmodium falciparum FCR-3 by [3H]-hypoxanthine incorporation assay; format: functional, organism-based, FCR-3/Gambia; method in brief: as §1
[28] = Genotoxicity in Salmonella typhimurium TA1535 harboring pSK1002 assessed as survival at 0.063 mg/ml in absence of Sprague-Dawley rat liver S9 fraction after by SOS/umu assay relative to control; format: toxicity, organism-based; conditions: salmonella enterica subsp. enterica serovar typhimurium, read-out: Survival
[29] = Genotoxicity in Salmonella typhimurium TA1535 harboring pSK1002 assessed as survival at 0.004 mg/ml in presence of Sprague-Dawley rat liver S9 fraction after by SOS/umu assay relative to control; format: toxicity, organism-based; conditions: salmonella enterica subsp. enterica serovar typhimurium, read-out: Survival
[30] = Plasmodium falciparum, FCR-3/Gambia, 3 h

| Compound | viability at 0.125 mg/ml [1] [%] | fold induction at 0.016 mg/ml [2] | viability at 0.063 mg/ml [3] [%] | fold induction at 0.008 mg/ml [4] | fold induction at 0.004 mg/ml [6] | viability at 0.031 mg/ml [7] [%] | fold induction at 0.016 mg/ml [8] | fold induction at 0.063 mg/ml [9] | fold induction at 0.001 mg/ml [10] | fold induction at 0.125 mg/ml [11] | fold induction at 0.002 mg/ml [12] | fold induction at 0.031 mg/ml [13] | viability at 0.031 mg/ml [15] [%] | fold induction at 0.031 mg/ml [16] | viability at 0.001 mg/ml [17] [%] | viability at 0.016 mg/ml [19] [%] | viability at 0.002 mg/ml [20] [%] | fold induction at 0.125 mg/ml [21] | viability at 0.008 mg/ml [22] [%] | viability at 0.001 mg/ml [23] [%] | other results |
| --- | --- | --- | --- | --- | --- | --- | --- | --- | --- | --- | --- | --- | --- | --- | --- | --- | --- | --- | --- | --- | --- |
| COc1ccccc1C1=CCN(CCC(O)c2ccc(F)cc2)CC1 (stereo unspecified) | 107 | 1.2 | 91 | 1 | 1.1 | 81.8 | 1 | 0.9 | 1.2 | 1 | 1.1 | 1 | 114 | 1 | 103 | 78.9 | 103 | 1 | 88.3 | 114 | IC50 ([5]; Plasmodium falciparum, 3D7): 2.82 µM; selectivity ratio [14]: 51; CC50 ([18]; HepG2A16 cells): 67 µM; fold induction at 0.004 mg/ml [24]: 1.1; viability at 0.008 mg/ml [25]: 111%; fold induction at 0.008 mg/ml [26]: 1; IC50 [27, 30]: 1.32 µM; viability at 0.063 mg/ml [28]: 101%; viability at 0.004 mg/ml [29]: 82.3% |
| N#Cc1ccc(N2CCC(NCCC(O)c3ccc(F)c4ccccc34)CC2)c(C(F)(F)F)c1 (stereo in doubt; 72) | 62.4 | 0.6 | 85.2 | 0.8 | 0.9 | 35 | 0.8 | 0.3 | 0.8 | 0.2 | 1.3 | 0.6 | 30.2 | 0.7 | 121 | 36.3 | 110 | 0.2 | 52.9 | 132 | IC50 [5]: 0.13 µM; Ratio CC50/IC50 [14]: 78; CC50 [18]: 6.22 µM; fold induction at 0.004 mg/ml [24]: 0.7; viability at 0.008 mg/ml [25]: 32.9%; fold induction at 0.008 mg/ml [26]: 1.3; IC50 [27]: 0.08 µM; viability at 0.063 mg/ml [28]: 54.7%; viability at 0.004 mg/ml [29]: 136% |
| COc1ccccc1N1CCN(CCC(O)c2ccc(F)cc2)CC1 (stereo in doubt; 66) | 107 | 1.1 | 100 | 1 | 1.1 | 99.2 | 1 | 0.9 | 1.3 | 1 | 1 | 0.9 | 116 | 1 | 91.6 | 82.8 | 114 | 0.9 | 88.2 | 110 | IC50 [5]: 7.31 µM; Ratio CC50/IC50 [14]: 103; CC50 [18]: 19.5 µM; fold induction at 0.004 mg/ml [24]: 1; viability at 0.008 mg/ml [25]: 114%; fold induction at 0.008 mg/ml [26]: 1; IC50 [27]: 0.19 µM; viability at 0.063 mg/ml [28]: 108%; viability at 0.004 mg/ml [29]: 93.1% |
| Oc1ccc(C(O)CCN2CC=C(c3ccc(F)cc3)CC2)cc1 (stereo unspecified) | 112 | 1.2 | 118 | 1.1 | 1 | 110 | 1.2 | 0.5 | 0.5 | 0.4 | 1 | 1.8 | 105 | 1.1 | 102 | 120 | 98.6 | 0.5 | 108 | 87.9 | IC50 ([5]; Plasmodium falciparum, 3D7): 22.2 µM; selectivity ratio [14]: 88; CC50 ([18]; HepG2A16 cells): 253 µM; fold induction at 0.004 mg/ml [24]: 0.5; viability at 0.008 mg/ml [25]: 98.3%; fold induction at 0.008 mg/ml [26]: 0.6; IC50 [27, 30]: 2.88 µM; viability at 0.063 mg/ml [28]: 123%; viability at 0.004 mg/ml [29]: 112% |
